Data from ChEMBL document CHEMBL5724801, “EUbOPEN Chemogenomics Library - Multiplex” (2024).
Several values for one entry are separate records, joined by “and”; a condition that tells them apart may be missing. Equal entries are not always repeated.

How the values were obtained:
HEK-293T = assay: Multiplex assay against HEK293T; type: toxicity, cell-based; settings: human
Summary of the method: (§1)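 Per cents of healthy-nucleus cells form the tubulin, mitochondrial-mass and membrane-permeability phenotype values. Live cells were stained at seeding with Hoechst33342, BioTracker Green Microtubule Cytoskeleton Dye, MitoTracker Red and Annexin V Alexa Fluor 680. After compound addition they were imaged on a CQ1 microscope at 37°C and 5% CO2, and CellPathfinder machine-learning gating split them into Hoechst high-intensity objects or normal cells, normal cells into healthy, pyknosed or fragmented nuclei, and pyknosed cells into mitotic or apoptotic.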

Fibroblast = assay: Multiplex assay against human fibroblast; type: toxicity, cell-based; summary of the method: as §1
[1] = 12 h, 1 µM, compound concentration 1 uM
[2] = 12 h, 10 µM, compound concentration 10 uM
[3] = 24 h, 1 µM, compound concentration 1 uM
[4] = 24 h, 10 µM, compound concentration 10 uM
[5] = 48 h, 1 µM, compound concentration 1 uM
[6] = 48 h, 10 µM, compound concentration 10 uM

For `CN(C)CCCn1cc(C2=C(c3c[nH]c4ccccc34)C(=O)NC2=O)c2ccccc21` [GF-109203], the “Population Apoptotic (%)” value (HEK-293T; [1]) was 9.36% and 6.29%, the “Population Fragmented Nuclei (%)” value (HEK-293T; [1]) was 1.17% and 4.02% and the “Population Hoechst High Intensity Objects (%)” value (HEK-293T; [1]) was 0.58% and 0%. The “Population Membrane Permeable-Phenotype (%)” value (HEK-293T; [1]) was 0% and 4.17%, the “Population Mitochondria Different-Phenotype (%)” value (HEK-293T; [1]) was 26.35% and 29.17% and the “Population Mitotic Cells (%)” value (HEK-293T; [1]) was 90.64% and 93.71%. For the same molecule, the “Population Normal (%)” value (HEK-293T; [1]) was 99.42% and 100%, the “Population Pyknosed Nuclei (%)” value (HEK-293T; [1]) was 50% and 82.18% and the “Total Cell Count” value (HEK-293T; [1]) was 344 and 174. The “Population Apoptotic (%)” value (HEK-293T; [2]) was 11.11% and 17.19%, the “Population Fragmented Nuclei (%)” value (HEK-293T; [2]) was 4.81% and 3.4% and the “Population Hoechst High Intensity Objects (%)” value (HEK-293T; [2]) was 0.32% and 0%. For the same molecule, the “Population Membrane Permeable-Phenotype (%)” value (HEK-293T; [2]) was 0% and 7.14%, the “Population Mitotic Cells (%)” value (HEK-293T; [2]) was 88.89% and 82.81% and the “Population Normal (%)” value (HEK-293T; [2]) was 99.68% and 100%. For the same molecule, the “Population Pyknosed Nuclei (%)” value (HEK-293T; [2]) was 57.69% and 87.07%, the “Population Tubulin-Different-Phenotype (%)” value (HEK-293T; [2]) was 52.99% and 57.14% and the “Total Cell Count” value (HEK-293T; [2]) was 313 and 147. For the same molecule, the “Population Apoptotic (%)” value (HEK-293T; [3]) was 15.57% and 18.97%, the “Population Fragmented Nuclei (%)” value (HEK-293T; [3]) was 1.6% and 5.42% and the “Population Healthy Nuclei (%)” value (HEK-293T; [3]) was 73.95% and 24.7%. The “Population Hoechst High Intensity Objects (%)” value (HEK-293T; [3]) was 0%, the “Population Membrane Permeable-Phenotype (%)” value (HEK-293T; [3]) was 1.36% and 4.88% and the “Population Mitochondria Different-Phenotype (%)” value (HEK-293T; [3]) was 10.84% and 17.07%. The “Population Mitotic Cells (%)” value (HEK-293T; [3]) was 84.43% and 81.03%, the “Population Normal (%)” value (HEK-293T; [3]) was 100% and the “Population Pyknosed Nuclei (%)” value (HEK-293T; [3]) was 24.45% and 69.88%. For the same molecule, the “Population Tubulin-Different-Phenotype (%)” value (HEK-293T; [3]) was 17.62% and 12.2%, the “Population Apoptotic (%)” value (HEK-293T; [4]) was 27.17% and 24.46% and the “Population Fragmented Nuclei (%)” value (HEK-293T; [4]) was 2.62% and 2.48%. For the same molecule, the “Population Hoechst High Intensity Objects (%)” value (HEK-293T; [4]) was 0%, the “Population Membrane Permeable-Phenotype (%)” value (HEK-293T; [4]) was 0% and the “Population Mitochondria Different-Phenotype (%)” value (HEK-293T; [4]) was 40.74% and 16.67%. The “Population Mitotic Cells (%)” value (HEK-293T; [4]) was 72.83% and 75.54%, the “Population Normal (%)” value (HEK-293T; [4]) was 100% and the “Population Pyknosed Nuclei (%)” value (HEK-293T; [4]) was 50.29% and 86.34%. The “Population Tubulin-Different-Phenotype (%)” value (HEK-293T; [4]) was 84.57% and 50%, the “Total Cell Count” value (HEK-293T; [4]) was 344 and 161 and the “Population Apoptotic (%)” value (HEK-293T; [5]) was 10.45% and 22.58%. The “Population Fragmented Nuclei (%)” value (HEK-293T; [5]) was 0.57% and 1.08%, the “Population Healthy Nuclei (%)” value (HEK-293T; [5]) was 84.04% and 48.92% and the “Population Hoechst High Intensity Objects (%)” value (HEK-293T; [5]) was 0%. For the same molecule, the “Population Membrane Permeable-Phenotype (%)” value (HEK-293T; [5]) was 3.01% and 1.1%, the “Population Mitochondria Different-Phenotype (%)” value (HEK-293T; [5]) was 32.1% and 38.46% and the “Population Mitotic Cells (%)” value (HEK-293T; [5]) was 89.55% and 77.42%. The “Population Normal (%)” value (HEK-293T; [5]) was 100%, the “Population Apoptotic (%)” value (HEK-293T; [6]) was 45.68% and 29.41% and the “Population Fragmented Nuclei (%)” value (HEK-293T; [6]) was 1.92% and 2.34%. For the same molecule, the “Population Healthy Nuclei (%)” value (HEK-293T; [6]) was 46.15% and 18.13%, the “Population Hoechst High Intensity Objects (%)” value (HEK-293T; [6]) was 0% and 0.58% and the “Population Membrane Permeable-Phenotype (%)” value (HEK-293T; [6]) was 1.39% and 9.68%. For the same molecule, the “Population Mitochondria Different-Phenotype (%)” value (HEK-293T; [6]) was 87.5% and 58.06%, the “Population Mitotic Cells (%)” value (HEK-293T; [6]) was 54.32% and 70.59% and the “Population Normal (%)” value (HEK-293T; [6]) was 100% and 99.42%. For the same molecule, the “Population Pyknosed Nuclei (%)” value (HEK-293T; [6]) was 51.92% and 79.53%, the “Total Cell Count” value (HEK-293T; [6]) was 312 and 172 and the “Population Apoptotic (%)” value (Fibroblast; [1]) was 9.09% and 22.5%. The “Population Healthy Nuclei (%)” value (Fibroblast; [1]) was 57.53% and 77.2%, the “Population Hoechst High Intensity Objects (%)” value (Fibroblast; [1]) was 0% and the “Population Membrane Permeable-Phenotype (%)” value (Fibroblast; [1]) was 4.67% and 8.05%. The “Population Mitochondria Different-Phenotype (%)” value (Fibroblast; [1]) was 13.08% and 28.19%, the “Population Mitotic Cells (%)” value (Fibroblast; [1]) was 90.91% and 77.5% and the “Population Normal (%)” value (Fibroblast; [1]) was 100%. The “Population Pyknosed Nuclei (%)” value (Fibroblast; [1]) was 29.57% and 20.73%, the “Population Tubulin-Different-Phenotype (%)” value (Fibroblast; [1]) was 29.91% and 44.3% and the “Total Cell Count” value (Fibroblast; [1]) was 186 and 193. For the same molecule, the “Population Apoptotic (%)” value (Fibroblast; [2]) was 5.95% and 14.93%, the “Population Fragmented Nuclei (%)” value (Fibroblast; [2]) was 4.14% and 6.85% and the “Population Healthy Nuclei (%)” value (Fibroblast; [2]) was 46.15% and 47.26%. The “Population Hoechst High Intensity Objects (%)” value (Fibroblast; [2]) was 0%, the “Population Membrane Permeable-Phenotype (%)” value (Fibroblast; [2]) was 14.1% and 14.49% and the “Population Mitochondria Different-Phenotype (%)” value (Fibroblast; [2]) was 57.69% and 36.23%. For the same molecule, the “Population Mitotic Cells (%)” value (Fibroblast; [2]) was 94.05% and 85.07%, the “Population Normal (%)” value (Fibroblast; [2]) was 100% and the “Population Pyknosed Nuclei (%)” value (Fibroblast; [2]) was 49.7% and 45.89%. The “Population Tubulin-Different-Phenotype (%)” value (Fibroblast; [2]) was 84.62% and 86.96%, the “Total Cell Count” value (Fibroblast; [2]) was 169 and 146 and the “Population Fragmented Nuclei (%)” value (Fibroblast; [3]) was 6.12% and 5.42%. For the same molecule, the “Population Healthy Nuclei (%)” value (Fibroblast; [3]) was 63.78% and 77.34%, the “Population Hoechst High Intensity Objects (%)” value (Fibroblast; [3]) was 0% and the “Population Membrane Permeable-Phenotype (%)” value (Fibroblast; [3]) was 11.2% and 2.55%. For the same molecule, the “Population Mitochondria Different-Phenotype (%)” value (Fibroblast; [3]) was 10.4% and 22.93%, the “Population Mitotic Cells (%)” value (Fibroblast; [3]) was 98.31% and 85.71% and the “Population Normal (%)” value (Fibroblast; [3]) was 100%. For the same molecule, the “Population Pyknosed Nuclei (%)” value (Fibroblast; [3]) was 30.1% and 17.24%, the “Population Tubulin-Different-Phenotype (%)” value (Fibroblast; [3]) was 35.2% and 51.59% and the “Total Cell Count” value (Fibroblast; [3]) was 196 and 203.
